A selection: hits, their analogues and other compounds. The true share with any hit is near 3.7%.
KCNQ1 act: potentiators or activators of KCNQ1 channel, primary screen, cell-based, thallium flux, high-throughput | 0.35% of 310,000 active | B-score at 10 µM | Potassium voltage-gated channel subfamily KQT member 1 (Homo sapiens), P51787 | AID 2648, 2010 | CHO-K1 KCNQ1, thallium flux FluxOR fluorescence; active compounds read high;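 active = fluorescence ratio B-score, a plate-corrected score, at least three library SD, with initial intensity B-score within 5 SD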
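Assay system: CHO-K1 cells stably expressing KCNQ1. Medium: assay buffer for compound exposure, DMSO matched across wells. Timing: 37 °C overnight plating, 90-min dark dye load, 20-min compound pretreatment. Signal: kinetic FluxOR fluorescence, 10 s baseline plus 110 s post-stimulus.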
Kir21 block: inhibitors of mouse Kir2.1 inward-rectifier potassium channel; Inward rectifier potassium channel 2 (Mus musculus), P35561; B-score at 10 µM; HEK293-Kir2.1, FluxOR thallium flux fluorescence; active compounds read low; 0.85% of 310,000 active; AID 1672, 2009;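 active = fluorescence ratio B-score at or below minus 3 SD of library scores, with starting-brightness B-score within 2 SD, cut at about -4.2 in these data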;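 also: channel flux triggered by added potassium and thallium sulfate stimulus; B-score of peak minus minimum fluorescence over baseline after thallium stimulus; more negative B-score means stronger Kir2.1 block with less thallium influx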
KCNK3 inh: human KCNK3 channel inhibitors, primary screen, CHO cells, FluxOR thallium flux, B-score | Potassium channel subfamily K member 3 (Homo sapiens), O14649 | AID 602410, 2012 | 0.84% of 340,000 active | FluxOR fluorescence; active compounds read low | B-score at 10 µM;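 active = B-score under library mean minus 4 SD, starting fluorescence ratio at most library mean plus 5 SD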;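 also: more negative B-score means stronger inhibition of thallium flux through KCNK3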
KCNQ1 inh: inhibitors of human KCNQ1 channel, primary screen, cell-based, thallium flux, high-throughput | Potassium voltage-gated channel subfamily KQT member 1 (Homo sapiens), P51787 | CHO-K1 KCNQ1, FluxOR thallium flux fluorescence; active compounds read high | B-score at 10 µM | 1.3% of 310,000 active;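 active = compounds whose thallium flux B-score, printed positive for inhibition, exceeds three library SD while starting fluorescence stays within three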;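 also: channel opened by potassium depolarization with thallium stimulus after 20 min compound exposure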
hERG rescue: hERG rescue from dofetilide block, primary screen, cell-based, CHO-hERG, FluxOR thallium flux, dofetilide IC70; Voltage-gated inwardly rectifying potassium channel KCNH2 (Homo sapiens), Q12809; dofetilide IC70 present; AID 1511, 2009; 0.51% of 310,000 active; activation (rescue from dofetilide block), less the hit threshold, % at 10 µM;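 active = activation above the mean of controls blocked by dofetilide plus 5 SD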;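 also: thallium influx through hERG after potassium depolarization seen as dye fluorescence rise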
KCNK9 block: KCNK9 potassium channel inhibitors, primary screen, HEK293 cells, thallium flux; FluxOR thallium flux fluorescence; active compounds read low; B-score at 10 µM; Potassium channel subfamily K member 9 (Homo sapiens), Q9NPC2; 1.2% of 310,000 active;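 active = ratio B-score over 3 SD below the library mean, with starting fluorescence within 5 SD of its mean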;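 also: negative B-score means less thallium flux so channel inhibition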
Each line names hits and unclear results; the compound was inactive in the other large screens.

CCC1=NN(C(=O)C(=O)Nc2ccc(Br)cc2)C(O)(C(F)(F)F)C1 (centres undefined)	KCNQ1 inh 6
O=C(NC(=S)Nc1cccc2c(O)cccc12)c1ccco1	none
Cc1c(Cl)cccc1NC(=O)CSc1nccn1C	none
CC1(c2ccccc2)CC(c2ccccc2)=Nc2nonc2N1 (centres undefined)	Kir21 block -4.43
Cc1ccc(C(=O)Cn2c(N3CCOCC3)nc3c2c(=O)n(C)c(=O)n3C)cc1	hERG rescue 5.0
Cc1cccc(OCCNc2cc(N3CCN(C)CC3)ccc2[N+](=O)[O-])c1	none
Cc1cccc(Cn2c(C(=O)OC(C)C)cc3c2ccn3C)c1	KCNQ1 inh 6
Cc1cc(Nc2ncc(Cl)cc2Cl)n(-c2ccccc2C)n1	Kir21 block -4.81
CC(C)(NS(=O)(=O)OCC(Cl)(Cl)Cl)c1ccccc1	none
COc1ccc(NC(=O)C(=O)N2N=C(C(C)C)CC2(O)C(F)(F)F)cc1 (centres undefined)	KCNQ1 inh 6
C=CCn1c(O)c(N=NC(=S)Nc2ccc(OC)cc2)c2ccccc21	KCNQ1 act 17, Kir21 block -5.3
CC(=O)N1c2ccccc2-c2nc3ccccc3n2C1C (centres undefined)	none
CCC1(c2ccccc2)SC(N)=NC1=O (centres undefined)	none (no result: KCNQ1 act, Kir21 block, KCNQ1 inh, hERG rescue, KCNK9 block)
Cc1ccc(NC(=O)CSC(N)=O)cc1Cl	KCNK9 block -13.5
Cc1csc(NC(=O)c2cc(C)on2)n1	none (no result: KCNQ1 act, Kir21 block, KCNQ1 inh, hERG rescue, KCNK9 block)
CC(C)C[C@@H](CO)N1CCN(CC(C)C)CCC1=O	hERG rescue 5.7
Cc1ccc(NC(=O)CSc2nc(=O)n(CCCN3CCOCC3)c3c2CCCC3)c(C)c1	none
OCCC1CN(Cc2ccc(-c3ccco3)cc2)CCN1Cc1ccsc1 (centres undefined)	Kir21 block -4.52
CCOCC(=O)Nc1ccccc1C(=O)OCC	none
Cc1ccc(C(OCC(O)CNC(CO)C(O)c2ccc([N+](=O)[O-])cc2)c2ccccc2)cc1 (centres undefined)	Kir21 block -5.16
C=CC[C@H]1C=C[C@@H](C(C(=O)OC)C(=O)OC)CN1C(C)=O	none (no result: KCNQ1 act, Kir21 block, KCNQ1 inh, hERG rescue, KCNK9 block)
COc1ccc(S(=O)(=O)NNC(=O)c2csc(-n3nc(C)cc3C(F)(F)F)n2)cc1OC	none
COc1ccc2cc(C(=O)N3CCCC(Nc4ccc(F)cc4)C3)n(C)c2c1 (centres undefined)	Kir21 block -4.9
O=S(=O)(c1ccc(F)c(F)c1)N1CCCc2ccccc21	Kir21 block -5.4
Nc1nc(=S)[nH]c2c1C1(CCCCC1)Cc1ccccc1-2	none
N#CC1(N2CCN(C(=O)c3ccccc3)CC2)CCCCC1	none
CC(=O)c1cccc(NS(=O)(=O)N2CCOCC2)c1	none
COc1ccc(Br)cc1CNC(C)c1ccccc1 (centres undefined)	Kir21 block -4.4
CN(C)c1nc2c(c(=O)n(C)c(=O)n2C)n1Cc1ccccc1	none
CCc1ccc(NC(=O)CSc2nnc(CNC(=O)c3ccco3)o2)cc1	none
O=[N+]([O-])c1ccc(S(=O)(=O)N2CCSC2c2ccco2)cc1 (centres undefined)	Kir21 block -4.63
COc1ccc(C(=O)NNC(=O)C(=O)Nc2ccc(C)cc2)cc1	KCNQ1 act 41, hERG rescue 15
CN(CCCCCCN(C)Cc1ccccc1O)Cc1ccccc1O	Kir21 block -5.2
Cc1ccc(/C=C2\CCC3=C2OC(N)=C(C#N)C3c2ccc(C)cc2)cc1 (centres undefined)	none
Cc1ccc(N=Cc2cc(Cl)cc(Cl)c2O)nc1	KCNQ1 act 17, hERG rescue 5.3

From PubChem
